Activity calls are given as the source filed them. The calls are words filed in the database; no cut-off is given here.
Key:
MDA-MB-231 [1] = experiment: Antiproliferative activity against human MDA-MB-231 cells assessed as change in phenotypic response; assay type: functional, cell-based
Liver microsome [2] = experiment: Intrinsic clearance in human liver microsomes at 1 uM up to 40 mins by LC-MS/MS analysis; assay type: ADME
SW480 [3] = experiment: Antiproliferative activity against human SW480 cells assessed as change in phenotypic response; assay type: functional, cell-based
MRC5 [4] = experiment: Cytotoxicity against human MRC5 cells assessed as change in phenotypic response; assay type: cell-based
HCT-116 [5] = experiment: Antiproliferative activity against human HCT116 cells assessed as change in phenotypic response; assay type: functional, cell-based
[6] = Plasma protein binding in human plasma at 10 uM after 4 hrs by LC-MS/MS analysis; assay type: ADME, cell-free; conditions: read-out: PPB (converted)
[7] = Cytotoxicity against human 293T cells assessed as change in phenotypic response; assay type: cell-based; conditions: hek-293t
[8] = Permeability across MDCK cells; assay type: ADME, cell-based, Canis lupus familiaris; conditions: dog, read-out: permeability
Summary of the method: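 Measured across a confluent MDCK cell monolayer; apparent permeability is reported together with the efflux ratio.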

[9] = Cytotoxicity against human WI38 cells assessed as change in phenotypic response; assay type: cell-based; conditions: wi-38
BJ [10] = experiment: Cytotoxicity against human BJ cells assessed as change in phenotypic response; assay type: cell-based
HMEC [11] = experiment: Cytotoxicity against human HMEC cells assessed as change in phenotypic response; assay type: cell-based
U2OS [12] = experiment: Antiproliferative activity against human U2OS cells assessed as change in phenotypic response; assay type: functional, cell-based
NCI-H460 [13] = experiment: Antiproliferative activity against human NCI-H460 cells assessed as change in phenotypic response; assay type: functional, cell-based
[14] = Efflux ratio of permeability in MDCK cells; assay type: ADME, cell-based, Canis lupus familiaris; conditions: dog
Summary of the method: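 Permeability measured across a confluent MDCK cell monolayer, with the efflux ratio reported alongside the permeability value.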

SAOS-2 [15] = experiment: Antiproliferative activity against human Saos2 cells assessed as change in phenotypic response; assay type: functional, cell-based
A549 [16] = experiment: Antiproliferative activity against human A549 cells assessed as change in phenotypic response; assay type: functional, cell-based
HeLa [17] = experiment: Antiproliferative activity against human HeLa cells assessed as change in phenotypic response; assay type: functional, cell-based
HCT-116 [18] = experiment: Antiproliferative activity against human HCT116 cells assessed as change in phenotypic response up to 50 uM; assay type: functional, cell-based
SW480 [19] = experiment: Antiproliferative activity against human SW480 cells assessed as change in phenotypic response up to 50 uM; assay type: functional, cell-based
Liver microsome [20] = experiment: Intrinsic clearance in human liver microsomes; assay type: ADME
HMEC [21] = experiment: Cytotoxicity against human HMEC cells assessed as change in phenotypic response up to 50 uM; assay type: cell-based
MRC5 [22] = experiment: Cytotoxicity against human MRC5 cells assessed as change in phenotypic response up to 50 uM; assay type: cell-based
BJ [23] = experiment: Cytotoxicity against human BJ cells assessed as change in phenotypic response measured after prolonged treatment; assay type: cell-based
NCI-H460 [24] = experiment: Antiproliferative activity against human NCI-H460 cells assessed as change in phenotypic response up to 50 uM; assay type: functional, cell-based
UOK 262 [25] = experiment: Antiproliferative activity against human UOK 262 cells assessed as change in phenotypic response measured after prolonged treatment; assay type: functional, cell-based
HMEC [26] = experiment: Cytotoxicity against human HMEC cells assessed as change in phenotypic response measured after prolonged treatment; assay type: cell-based
SAOS-2 [27] = experiment: Antiproliferative activity against human Saos2 cells assessed as change in phenotypic response measured after prolonged treatment; assay type: functional, cell-based
SAOS-2 [28] = experiment: Antiproliferative activity against human Saos2 cells assessed as change in phenotypic response up to 50 uM; assay type: functional, cell-based
MDA-MB-231 [29] = experiment: Antiproliferative activity against human MDA-MB-231 cells assessed as change in phenotypic response up to 50 uM; assay type: functional, cell-based
HeLa [30] = experiment: Antiproliferative activity against human HeLa cells assessed as change in phenotypic response measured after prolonged treatment; assay type: functional, cell-based
NCI-H358 [31] = experiment: Antiproliferative activity against human NCI-H358 cells assessed as change in phenotypic response measured after prolonged treatment; assay type: functional, cell-based
[32] = Intrinsic clearance in mouse liver microsomes; assay type: ADME
U2OS [33] = experiment: Antiproliferative activity against human U2OS cells assessed as change in phenotypic response measured after prolonged treatment; assay type: functional, cell-based
[34] = Half life in human liver microsomes; assay type: ADME
Summary of the method: (§1)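 Incubated with human or mouse liver microsomes; the read-out was intrinsic clearance alongside half-life, given in hours.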

SW480 [35] = experiment: Antiproliferative activity against human SW480 cells assessed as change in phenotypic response measured after prolonged treatment; assay type: functional, cell-based
MRC5 [36] = experiment: Cytotoxicity against human MRC5 cells assessed as change in phenotypic response measured after prolonged treatment; assay type: cell-based
[37] = Cytotoxicity against human WI38 cells assessed as change in phenotypic response measured after prolonged treatment; assay type: cell-based; conditions: wi-38
HeLa [38] = experiment: Antiproliferative activity against human HeLa cells assessed as change in phenotypic response up to 50 uM; assay type: functional, cell-based
HCT-116 [39] = experiment: Antiproliferative activity against human HCT116 cells assessed as change in phenotypic response measured after prolonged treatment; assay type: functional, cell-based
MDA-MB-231 [40] = experiment: Antiproliferative activity against human MDA-MB-231 cells assessed as change in phenotypic response measured after prolonged treatment; assay type: functional, cell-based
NCI-H358 [41] = experiment: Antiproliferative activity against human NCI-H358 cells assessed as change in phenotypic response up to 50 uM; assay type: functional, cell-based
[42] = Plasma protein binding in human; assay type: ADME, cell-free; conditions: read-out: PPB (converted)
NCI-H460 [43] = experiment: Antiproliferative activity against human NCI-H460 cells assessed as change in phenotypic response measured after prolonged treatment; assay type: functional, cell-based
A549 [44] = experiment: Antiproliferative activity against human A549 cells assessed as change in phenotypic response up to 50 uM; assay type: functional, cell-based
[45] = Half life in rat plasma; assay type: ADME, cell-free
Summary of the method: (§2)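 Plasma stability was measured in human and rat plasma, with half-life reported in hours.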

[46] = Half life in human plasma; assay type: ADME, cell-free; summary of the method: as §2
[47] = Cytotoxicity against human 293T cells assessed as change in phenotypic response measured after prolonged treatment; assay type: cell-based; conditions: hek-293t
[48] = Cytotoxicity against human WI38 cells assessed as change in phenotypic response up to 50 uM; assay type: cell-based; conditions: wi-38
[49] = Cytotoxicity against human 293T cells assessed as change in phenotypic response up to 50 uM; assay type: cell-based; conditions: hek-293t
[50] = Half life in mouse liver microsomes; assay type: ADME; summary of the method: as §1
U2OS [51] = experiment: Antiproliferative activity against human U2OS cells assessed as change in phenotypic response up to 50 uM; assay type: functional, cell-based
BJ [52] = experiment: Cytotoxicity against human BJ cells assessed as change in phenotypic response up to 50 uM; assay type: cell-based
UOK 262 [53] = experiment: Antiproliferative activity against human UOK 262 cells assessed as change in phenotypic response up to 50 uM; assay type: functional, cell-based
A549 [54] = experiment: Antiproliferative activity against human A549 cells assessed as change in phenotypic response measured after prolonged treatment; assay type: functional, cell-based

CNc1cc(-c2cccc(Cl)c2Cl)nc(N)n1
Activity (MDA-MB-231 [1]): Active | CLH (Liver microsome [2]): 54 µL/min/mg | Activity (SW480 [3]): Active | Activity (MRC5 [4]): Toxic | Activity (HCT-116 [5]): Active | fraction unbound at 4 h, 10 µM [6]: 0.08 | Activity [7]: Toxic | Papp [8]: 30 ×10⁻⁶ cm/s | Activity [9]: Toxic | Activity (BJ [10]): Toxic | Activity (HMEC [11]): Toxic | Activity (U2OS [12]): Active | Activity (NCI-H460 [13]): Active | efflux ratio [14]: 0.8 | Activity (SAOS-2 [15]): Active | Activity (A549 [16]): Active | Activity (HeLa [17]): Active

Nc1nc(NC2CC2)cc(-c2cccc(Cl)c2Cl)n1
Activity (MDA-MB-231 [1]): Active | Activity (SW480 [3]): Active | Activity (MRC5 [4]): Toxic | Activity (HCT-116 [5]): Active | Activity [7]: Toxic | Activity [9]: Toxic | Activity (BJ [10]): Toxic | Activity (HMEC [11]): Toxic | Activity (U2OS [12]): Active | Activity (NCI-H460 [13]): Active | Activity (SAOS-2 [15]): Active | Activity (A549 [16]): Active | Activity (HeLa [17]): Active

Cc1cnc(N)nc1OCC(C)(C)C
Activity (HCT-116 [18]): inactive | Activity (SW480 [19]): inactive | CLH (Liver microsome [20]): 82 µL/min/mg | Activity (HMEC [21]): Non-toxic | Activity (MRC5 [22]): Non-toxic | Activity (BJ [23]): Non-toxic | Activity (NCI-H460 [24]): inactive | Activity (UOK 262 [25]): inactive | Activity (HMEC [26]): Non-toxic | Activity (SAOS-2 [27]): inactive | Activity (SAOS-2 [28]): inactive | Activity (MDA-MB-231 [29]): inactive | Activity (HeLa [30]): inactive | Activity (NCI-H358 [31]): inactive | CLH [32]: 280 µL/min/mg | Activity (U2OS [33]): inactive | half-life [34]: 0.5 h | Activity (SW480 [35]): inactive | Activity (MRC5 [36]): Non-toxic | Activity [37]: Non-toxic | Activity (HeLa [38]): inactive | Papp [8]: 37 ×10⁻⁶ cm/s | Activity (HCT-116 [39]): inactive | Activity (MDA-MB-231 [40]): inactive | Activity (NCI-H358 [41]): inactive | fraction unbound [42]: 0.06 | Activity (NCI-H460 [43]): inactive | efflux ratio [14]: 0.8 | Activity (A549 [44]): inactive | half-life [45]: 20 h | half-life [46]: 19 h | Activity [47]: Non-toxic | Activity [48]: Non-toxic | Activity [49]: Non-toxic | half-life [50]: 0.3 h | Activity (U2OS [51]): inactive | Activity (BJ [52]): Non-toxic | Activity (UOK 262 [53]): inactive | Activity (A549 [54]): inactive
